Laboratory results from ChEMBL document CHEMBL3124921, “Discovery of nitropyridine derivatives as potent HIV-1 non-nucleoside reverse transcriptase inhibitors via a structure-based core refining approach” (Eur J Med Chem, 2014).

What was measured:
[1] = target: Human immunodeficiency virus type 1 reverse transcriptase (Human immunodeficiency virus 1, UniProt Q72547); assay: Inhibition of wild type HIV-1 reverse transcriptase using […] as template/primer assessed as inhibition of biotin-dUTP incorporation after 1 hr by microtiter plate ELISA reader analysis
[2] = Selectivity index, ratio of CC50 for human MT4 cells to EC50 for HIV-2 ROD infected in human MT4 cells; format: toxicity, cell-based; settings: read-out: Ratio CC50/EC50
Method in brief: (§1)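 MT-4 cells are seeded at 6 × 10⁵ cells/mL. Serial fivefold compound dilutions go into two triplicate series, one mock-infected and one virus-infected. After 5 days, viability is read by MTT reduction to formazan, with absorbance at 540 and 690 nm. EC50 comes from infected wells and CC50 from mock-infected wells. SI = CC50/EC50.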

[3] = Selectivity index, ratio of CC50 for human MT4 cells to EC50 for wild type HIV-1 3B infected in human MT4 cells; format: toxicity, cell-based; settings: read-out: Ratio CC50/EC50
Method in brief: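 HIV-1 IIIB is added at 100–300 CCID50 per well to MT-4 cells seeded at 6 × 10⁵ cells/mL. Fivefold serial compound dilutions are run in triplicate, with a parallel mock-infected series for cytotoxicity. MTT viability is read at 540 and 690 nm after 5 days. SI = CC50 (mock-infected) / EC50 (infected).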

[4] = Selectivity index, ratio of CC50 for human MT4 cells to EC50 for HIV-1 RES056 harboring reverse transcriptase K103N/Y181C double mutant infected in human MT4 cells; format: toxicity, cell-based; settings: read-out: Ratio CC50/EC50; method in brief: as §1
[5] = Cytotoxicity against human MT4 cells assessed as growth inhibition after 5 days by MTT assay; format: cell-based
Method in brief: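 Mock-infected MT-4 cells (6 × 10⁵ cells/mL) were run in parallel triplicate wells with serial fivefold compound dilutions added from 10× stocks and culture medium instead of virus. Viability was measured by MTT at day 5, reading absorbance at 540 and 690 nm.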

[6] = test system: Human immunodeficiency virus 2; assay: Antiviral activity against HIV-2 ROD infected in human MT4 cells assessed as protection against virus-induced cytopathogenicity after 5 days by MTT assay; format: functional, organism-based; settings: Human immunodeficiency virus 2, ISOLATE ROD, MT4, 120 h
Method in brief: (§2)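 Compounds added at the start as 10× stocks to triplicate wells, then serially diluted fivefold. Virus stock at […] CCID50 was added to MT-4 cells resuspended at 6 × 10⁵ cells/mL. Viability was read by MTT reduction to formazan five days post-infection, with absorbance measured at 540 and 690 nm. EC50 is the concentration protecting against virus-induced cytopathicity.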

[7] = test system: Human immunodeficiency virus 1; assay: Antiviral activity against HIV-1 RES056 harboring reverse transcriptase K103N/Y181C double mutant infected in human MT4 cells assessed as protection against virus-induced cytopathogenicity after 5 days by MTT assay; format: functional, organism-based; settings: Human immunodeficiency virus 1, RES056, MT4, 120 h; method in brief: as §1
[8] = test system: Human immunodeficiency virus 1; assay: Antiviral activity against wild type HIV-1 3B infected in human MT4 cells assessed as protection against virus-induced cytopathogenicity after 5 days by MTT assay; format: functional, organism-based; settings: Human immunodeficiency virus 1, 3B, MT4, 120 h; method in brief: as §2

| Structure (SMILES) | IC50 [1] | selectivity ratio [2] | selectivity ratio [3] | selectivity ratio [4] | CC50 at 120 h [5] | EC50 [6] | EC50 [7] | EC50 [8] |
| --- | --- | --- | --- | --- | --- | --- | --- | --- |
| Cc1cc(Br)c(Oc2cc(Nc3ccc(C#N)cc3)ncc2[N+](=O)[O-])c(Br)c1 | 10.4 µM | < 1 | 691 | < 1 | 23.6 µM | > 23.6 µM | > 23.6 µM | 0.034 µM |
| N#Cc1ccc(Nc2cc(Oc3c(F)cc(F)cc3F)c([N+](=O)[O-])cn2)cc1 | – | < 1 | 5 | < 1 | 3.54 µM | > 3.54 µM | > 3.54 µM | 0.72 µM |
| Cc1cc(C)c(Nc2cc(Nc3ccc(C#N)cc3)ncc2[N+](=O)[O-])c(C)c1 | – | < 1 | 9 | < 1 | 262 µM | > 262 µM | > 262 µM | 30.2 µM |
| Cc1cc(Br)c(Nc2cc(Nc3ccc(C#N)cc3)ncc2[N+](=O)[O-])c(Br)c1 | – | < 1 | 43 | < 1 | 167 µM | > 167 µM | > 167 µM | 3.85 µM |
| N#Cc1ccc(Nc2cc(Nc3c(F)cc(Br)cc3Br)c([N+](=O)[O-])cn2)cc1 | – | < 1 | 49 | < 1 | 149 µM | > 149 µM | > 149 µM | 3.05 µM |
| Cc1ccc(Nc2cc(Oc3c(C)cc(C#N)cc3C)c([N+](=O)[O-])cn2)cc1 | – | < 1 | < 1 | < 1 | 207 µM | > 207 µM | > 207 µM | > 207 µM |
| Cc1cc(C#N)cc(C)c1Oc1cc(Nc2ccc([N+](=O)[O-])cc2)ncc1[N+](=O)[O-] | – | < 1 | 200 | < 1 | 141 µM | > 141 µM | > 141 µM | 0.72 µM |
| CC(C)Nc1cccnc1N1CCN(C(=O)c2cc3cc(NS(C)(=O)=O)ccc3[nH]2)CC1 [DELAVIRDINE] | – | – | > 71 | < 1 | > 36.2 µM | – | > 36.2 µM | 0.51 µM |
| O=C1Nc2ccc(Cl)cc2[C@@](C#CC2CC2)(C(F)(F)F)O1 [EFAVIRENZ] | – | – | > 1110 | > 21 | > 6.34 µM | – | 0.32 µM | 0.0057 µM |
| Cc1ccnc2c1NC(=O)c1cccnc1N2C1CC1 [NEVIRAPINE] | – | – | – | – | > 15 µM | – | 4.09 µM | – |
| Cc1cn([C@H]2C[C@H](N=[N+]=[N-])[C@@H](CO)O2)c(=O)[nH]c1=O [ZIDOVUDINE] | – | > 7720 | > 12500 | > 5960 | > 93.5 µM | 0.012 µM | 0.016 µM | – |
